GalR3 antag – blocks the human galanin receptor 3; O60755; HEK293 GalR3-CNG cAMP membrane potential fluorescence; galR3 body fused to GalR1 C-terminus; inhibition, % at 3 µM; 0.44% of 360,000 active; AID 651719;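 active = inhibition above the screen-wide average plus 3 SD, cut at about 13% in these data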;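 also: forskolin and galanin both at EC90 stimulate the cells; cAMP rise reported by CNG channel membrane potential dye signal; 0% = forskolin plus galanin with DMSO and 100% = forskolin alone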
GPR7 antagonist – blocks human GPR7 receptor signaling; AID 1861; 1.1% of 290,000 active; GPR7-expressing cells, fluorescence antagonist assay; inhibition, % at 4.4 µM; in the data active = inhibition above about 16%, passing the limit was not always enough;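 also: cells stimulated with the agonist NPW; 0% = agonist with vehicle and 100% = vehicle without agonist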
OX1R antag-1 – blocks the human orexin 1 receptor | AID 434989 | 0.43% of 330,000 active | inhibition, % at 5 µM | CHO/OX1R cells, Fluo-8 calcium fluorescence, orexin A;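 active = inhibition above its plate's threshold, mean inhibition of all tested compounds on the plate plus 3 SD, cut at about 37% in these data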;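 also: 0% = orexin A challenge wells and 100% = SB-334867-A antagonist wells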
Target sequence (O43613 whole entry, looked up): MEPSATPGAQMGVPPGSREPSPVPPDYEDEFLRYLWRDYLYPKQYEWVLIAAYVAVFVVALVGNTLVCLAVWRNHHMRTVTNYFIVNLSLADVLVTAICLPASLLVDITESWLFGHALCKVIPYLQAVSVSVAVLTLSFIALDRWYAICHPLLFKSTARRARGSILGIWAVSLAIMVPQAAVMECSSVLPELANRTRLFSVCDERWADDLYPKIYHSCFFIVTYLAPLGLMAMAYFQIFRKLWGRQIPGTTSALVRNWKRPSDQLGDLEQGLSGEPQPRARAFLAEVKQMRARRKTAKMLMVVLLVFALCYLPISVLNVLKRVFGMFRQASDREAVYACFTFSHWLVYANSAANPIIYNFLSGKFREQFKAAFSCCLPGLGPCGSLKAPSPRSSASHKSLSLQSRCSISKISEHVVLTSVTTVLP
OX1R antag-2 – OX1R (human) antagonism; O43613; OX1R-expressing cells, FRET antagonist read-out; inhibition, % at 6.6 µM; 1.8% of 330,000 active; in the data active = inhibition mostly above about 38%, no sharp cut-off; inactive = mostly below about 40%;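 also: 0% = agonist challenge alone and 100% = reference antagonist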
CHO parental Ca – counter-screen: ATP calcium response change in parental CHO cells | inhibition, % at 5.6 µM | 0.63% of 330,000 active | parental CHO-K1, ATP-induced calcium, Fluo-8 fluorescence;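 active = inhibition above that plate's mean sample inhibition plus 3 SD, cut at about 26% in these data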;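 also: 0% = ATP-challenged DMSO wells and 100% = DMSO wells without ATP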
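Measured by: calcium-sensitive Fluo-8 fluorescence / Test system: CHO parental line / Controls: ATP-challenged DMSO wells low, unchallenged DMSO wells high / Measure: % inhibition / Compound: single nominal dose of 5.6 µM per compound / Replicates: single well per compound, no replicates / Reagent: ATP as calcium-mobilizing challenge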
GPR7 antag conf – human GPR7 antagonism, confirmation assay. shares compounds with GPR7 antagonist. GPR7-expressing cells, calcium fluorescence antagonist mode. inhibition, % at 4.4 µM. 52% of 2,400 active; in the data active = inhibition above about 24%;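 also: stimulated with the GPR7 agonist NPW; 0% = agonist plus vehicle and 100% = vehicle alone without agonist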
MCHR1 antag – antagonizes human MCHR1, a GPR7 antagonist counter-screen | shares compounds with GPR7 antagonist | MCHR1-expressing cells, fluorescence antagonist assay | inhibition, % at 4.4 µM | 62% of 2,400 active | AID 2148; in the data active = inhibition above about 22%;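 also: 0% = vehicle with agonist and 100% = vehicle without agonist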
OX1R Ca confirm – confirmation of human orexin 1 receptor antagonists; shares compounds with OX1R antag-1; CHO/OX1R cells, orexin A calcium Fluo-8 fluorescence; inhibition, % at 5 µM; 38% of 1,100 active; in the data active = inhibition above about 29%;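 also: 0% = agonist challenge alone and 100% = reference antagonist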
CHO Ca counter – counter-screen for OX1R antagonists: effect in parental CHO cells. shares compounds with OX1R antag-1. parental CHO-K1, ATP-induced calcium, Fluo-8 fluorescence. inhibition, % at 5.6 µM. 9.3% of 1,100 active. AID 492965;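 active = inhibition above a per-plate limit, the mean inhibition of that plate's test compounds plus 3 SD, cut at about 25% in these data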;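 also: 0% = ATP challenge with DMSO and 100% = DMSO without ATP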
OX1R HTRF conf – OX1R (human) antagonism, HTRF confirmed. shares compounds with OX1R antag-2. OX1R-expressing cells, HTRF antagonist assay. inhibition, % at 6.6 µM. 49% of 1,800 active; in the data active = inhibition above about 55%;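 also: CHO cells expressing OX1R stimulated with orexin A at about EC80; 0% = agonist challenge alone and 100% = reference antagonist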
CHO-K1 HTRF cnt – counter-screen: parental CHO-K1 HTRF response | parental CHO-K1 cells, HTRF counterscreen | inhibition, % at 6.6 µM | shares compounds with OX1R antag-2 | 48% of 1,800 active; in the data active = inhibition above about 17%;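 also: 0% = agonist challenge with vehicle and 100% = vehicle alone without agonist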
An asterisk follows results filed as active; . = no result given. This is a sample that favours compounds with a hit; in the whole collection about 3.1% have one here.

SMILES | GalR3 antag | GPR7 antagonist | OX1R antag-1 | OX1R antag-2 | CHO parental Ca | GPR7 antag conf | MCHR1 antag | OX1R Ca confirm | CHO Ca counter | others
C=CCOc1cccc(C(=O)/C=C2/C(=O)Nc3ccccc32)c1 | -5 | 43* | 35 | 14 | 19 | 65* | 81* | 21 | 19
O=C(CCNC(=O)c1ccc(Br)o1)NC1CCCC1 | -5 | 9 | 23 | 2 | -5 | . | . | 7 | -18
O=C(Nc1csc([N+](=O)[O-])c1)Nc1ccccc1Cl | 2 | 41* | 35 | 44 | 3 | 51* | 62* | 1 | 42*
O=C(O)c1ccc(NC2=C(Cl)C(=O)c3ccccc3C2=O)cc1 | -4 | 50* | 12 | 84* | 13 | 18 | 35* | . | . | OX1R HTRF conf=70*;CHO-K1 HTRF cnt=34*
Nc1c(C(O)(C(F)(F)F)C(F)(F)F)cc(C(O)(C(F)(F)F)C(F)(F)F)c2ccccc12 | . | 3 | 28 | 25 | 7 | . | . | -6 | -1
CS(=O)(=O)N(CC(O)Cn1c2ccccc2c2ccccc21)c1ccccc1 (stereo not drawn) | -4 | 28* | 27 | 49* | 13 | 35* | 34* | 36* | -2 | OX1R HTRF conf=44;CHO-K1 HTRF cnt=3
CCOC(=O)c1c(-c2ccc(-c3ccccc3)cc2)csc1NC(=O)CNCCN(C)C | -9 | 34* | 31 | 8 | 16 | 60* | 75* | 36* | 12
COC(=O)C1=C(C)N(C)C(=NCc2ccc(OC)cc2)NC1c1cccc(C(F)(F)F)c1 (stereo not drawn) | -6 | . | . | . | . | . | . | . | .
Cc1cccc(NC(=O)C2C3C=CC4(O3)C2C(=O)N(CCCN2CCCC2)C4C(=O)NC2CCCC(C)C2C)c1 (stereo not drawn) | -5 | 1 | -33 | 10 | -20 | . | . | . | .
CCCCCc1ccc(OCCCC[n+]2ccc(C)cc2)c(CCCCC)c1 | 6 | 24* | 40* | 14 | 21 | 70* | 79* | 16 | 11
COc1ccc(OC)c(N/C(C)=C/C(=O)c2ccncc2)c1 | -10 | -2 | -40 | 16 | -17 | . | . | . | .
CCN(CC)S(=O)(=O)c1ccc(N2CCc3ccccc3C2)nc1 | -5 | -10 | -17 | 10 | -13 | . | . | . | .
COc1cc(/C=C(\C#N)c2nc3ccccc3o2)ccc1O | -7 | 26* | 34 | 17 | 23 | 36* | 46* | 56* | 56*
OCCOCCNc1ncnc2c1cnn2-c1ccc(Cl)cc1 | 4 | 1 | 4 | 23 | 16 | . | . | . | .
COc1cc(C(=O)N2CCCC(c3cc(C(=O)NCc4ccc(F)cc4)no3)C2)cc(OC)c1C (stereo not drawn) | -9 | . | . | . | . | . | . | . | .
CC(=O)Oc1cccc(N2C(=O)c3cccc4c([N+](=O)[O-])ccc(c34)C2=O)c1 | -10 | 60* | 28 | 115* | 18 | 54* | 36* | . | . | OX1R HTRF conf=99*;CHO-K1 HTRF cnt=72*
O=C(CNS(=O)(=O)c1ccc(Br)s1)NCCc1ccc(Cl)cc1 | -4 | 25* | 21 | 21 | -7 | 3 | 34* | -5 | -3
O=C(c1ccccc1)c1c2c(cc3sc4ccccc4[n+]13)-c1cccc3cccc-2c13 | -4 | 21* | 45 | 12 | 29 | 18 | 32* | 36* | 37*
COc1ccc(C(C(=O)Nc2c(C)cccc2C)n2c(=O)c(-c3ccco3)nc3ccccc32)cc1 (stereo not drawn) | -7 | . | . | . | . | . | . | . | .
COC(=O)[C@]12C[C@H](CC(=O)NCc3cccc(C(F)(F)F)c3)C(=O)N(CCC3=CCCCC3)C1=C[C@H](COCc1ccccc1)O[C@@H]2C | -7 | . | . | . | . | . | . | . | .
CC1CCC(C(C)C)C(OC(=O)C[n+]2cc(-c3ccc(Cl)cc3)n3c2CCC3)C1 (stereo not drawn) | 5 | 28* | -24 | 102* | -6 | 38* | 51* | . | . | OX1R HTRF conf=19;CHO-K1 HTRF cnt=4
